Common to all, as to type: functional
In test [1] the test system is Escherichia coli. As to the kind of experiment: Antibacterial activity against Escherichia coli ATCC 25922 by microbroth dilution technique. Put shortly: (§1)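 Read-out was the minimum inhibitory concentration (MIC), found by broth microdilution.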
Background: In broth dilution the organism is exposed to a series of concentrations in liquid medium.

Test [2] concerns Staphylococcus epidermidis. The experiment in a line: Antibacterial activity against Staphylococcus epidermidis ATCC 12228 by microbroth dilution technique. The gist of the method: as §1
Test [3] has as its system Staphylococcus aureus. As to the kind of experiment: Antibacterial activity against methicillin-resistant Staphylococcus aureus ATCC 43300 by microbroth dilution technique.
In test [4] the test system is Staphylococcus aureus. The experiment in a line: Antibacterial activity against Staphylococcus aureus ATCC 25923 by microbroth dilution technique. The gist of the method: as §1
For test [5], the system named is Escherichia coli. As to the kind of experiment: Antibacterial activity against Escherichia coli ATCC 35218 by microbroth dilution technique. Put shortly: as §1
Test [6] relates to Staphylococcus aureus. The experiment in a line: Antibacterial activity against methicillin-susceptible Staphylococcus aureus ATCC 29213 by microbroth dilution technique. Put shortly: as §1

Here are results for 23 compounds from ChEMBL document CHEMBL1158632, “Design, synthesis, and antibacterial activity of 2,5-dihydropyrrole formyl hydroxyamino derivatives as novel peptide deformylase inhibitors” (2010).

In general, MIC refers to the lowest concentration found to suppress growth. Read a low MIC as a more susceptible organism.

Structures are written as SMILES. In brackets after ≈: the same amount, converted by molar mass.

With `CCCC[C@H](CN(O)C=O)C(=O)N1CC=C[C@H]1C(=O)Nc1ccccn1`, the MIC is above 64 µg/mL in test [1]; 0.5 µg/mL (≈ 1.39 µM) in test [2]; 0.125 µg/mL (≈ 0.347 µM) in test [3]; 0.125 µg/mL (≈ 0.347 µM) in test [4]; 32 µg/mL (≈ 88.8 µM) in test [5]; 1 µg/mL (≈ 2.77 µM) in test [6].
`CCCC[C@H](CN(O)C=O)C(=O)N1CC=C[C@H]1C(=O)Nc1ccc(F)cn1`: the MIC in test [1] was above 64 µg/mL; in test [2], 0.5 µg/mL (≈ 1.32 µM); in test [3], 0.25 µg/mL (≈ 0.661 µM); in test [4], 0.5 µg/mL (≈ 1.32 µM); in test [5], 64 µg/mL (≈ 169 µM); in test [6], 1 µg/mL (≈ 2.64 µM).
In the case of `CCCC[C@H](CN(O)C=O)C(=O)N1CC=C[C@H]1C(=O)Nc1ccc(F)c[n+]1[O-]`, the minimal inhibitory concentration (MIC) in test [1] was above 64 µg/mL; in test [2] it was 1 µg/mL (≈ 2.54 µM); in test [3], 0.5 µg/mL (≈ 1.27 µM); in test [4], 0.5 µg/mL (≈ 1.27 µM); in test [5], 64 µg/mL (≈ 162 µM); in test [6], 1 µg/mL (≈ 2.54 µM).
For `CCCC[C@H](CN(O)C=O)C(=O)N1CC=C[C@H]1C(=O)Nc1ncc(C)s1`, the MIC in test [1] turned out to be 32 µg/mL (≈ 84.1 µM); in test [2], 0.25 µg/mL (≈ 0.657 µM); in test [3] it was 0.125 µg/mL (≈ 0.329 µM); in test [4], 0.0625 µg/mL (≈ 0.164 µM); in test [5], 16 µg/mL (≈ 42.1 µM); in test [6] it was 0.25 µg/mL (≈ 0.657 µM).
Consider `CCCC[C@H](CN(O)C=O)C(=O)N1CC=C[C@H]1C(=O)N1CCOCC1`, for which the MIC was above 64 µg/mL in test [1]; above 64 µg/mL in test [2]; 32 µg/mL (≈ 90.5 µM) in test [3]; above 64 µg/mL in test [4]; above 64 µg/mL in test [5]; above 64 µg/mL in test [6].
Regarding `CCCC[C@H](CN(O)C=O)C(=O)N1CC=C[C@H]1C(=O)NC1CC1`, the MIC is 64 µg/mL (≈ 198 µM) in test [1]; 4 µg/mL (≈ 12.4 µM) in test [2]; 2 µg/mL (≈ 6.18 µM) in test [3]; 64 µg/mL (≈ 198 µM) in test [4]; 32 µg/mL (≈ 99 µM) in test [5]; 32 µg/mL (≈ 99 µM) in test [6].
With `CCCC[C@H](CN(O)C=O)C(=O)N1CC=C[C@H]1C(=O)Nc1ccc(Cl)cc1`, the minimal inhibitory concentration (MIC) in test [1] was above 64 µg/mL; in test [2], 4 µg/mL (≈ 10.2 µM); in test [3], 1 µg/mL (≈ 2.54 µM); in test [4], 8 µg/mL (≈ 20.3 µM); in test [5], above 64 µg/mL; in test [6], 2 µg/mL (≈ 5.08 µM).
Consider `CCCC[C@H](CN(O)C=O)C(=O)N1CC=C[C@H]1C(=O)Nc1ccccc1Br`, for which the minimal inhibitory concentration (MIC) in test [1] was above 64 µg/mL; in test [2], 8 µg/mL (≈ 18.3 µM); in test [3], 1 µg/mL (≈ 2.28 µM); in test [4], 32 µg/mL (≈ 73 µM); in test [5], above 64 µg/mL; in test [6], 4 µg/mL (≈ 9.13 µM).
As to `CCCC[C@H](CN(O)C=O)C(=O)N1CC=C[C@H]1C(=O)Nc1cccc(Br)c1`, the minimal inhibitory concentration (MIC) in test [1] was 64 µg/mL (≈ 146 µM); in test [2], 1 µg/mL (≈ 2.28 µM); in test [3] it was 0.125 µg/mL (≈ 0.285 µM); in test [4] it was 8 µg/mL (≈ 18.3 µM); in test [5], 16 µg/mL (≈ 36.5 µM); in test [6] it was 1 µg/mL (≈ 2.28 µM).
As to `CCCC[C@H](CN(O)C=O)C(=O)N1CC=C[C@H]1C(=O)Nc1ccc(Br)cc1`, the MIC was above 64 µg/mL in test [1]; 2 µg/mL (≈ 4.56 µM) in test [2]; 0.5 µg/mL (≈ 1.14 µM) in test [3]; 4 µg/mL (≈ 9.13 µM) in test [4]; above 64 µg/mL in test [5]; 1 µg/mL (≈ 2.28 µM) in test [6].
As for `CCCC[C@H](CN(O)C=O)C(=O)N1CC=C[C@H]1C(=O)Nc1ccccc1Cl`, the MIC in test [1] was above 64 µg/mL; in test [2], 1 µg/mL (≈ 2.54 µM); in test [3], 0.25 µg/mL (≈ 0.635 µM); in test [4], 0.5 µg/mL (≈ 1.27 µM); in test [5] it was 64 µg/mL (≈ 162 µM); in test [6], 2 µg/mL (≈ 5.08 µM).
Consider `CCCC[C@H](CN(O)C=O)C(=O)N1CC=C[C@H]1C(=O)Nc1ccc(F)cc1`, for which the MIC in test [1] was above 64 µg/mL; in test [2] it was 4 µg/mL (≈ 10.6 µM); in test [3] it was 1 µg/mL (≈ 2.65 µM); in test [4], 2 µg/mL (≈ 5.3 µM); in test [5] it was 64 µg/mL (≈ 170 µM); in test [6], 2 µg/mL (≈ 5.3 µM).
As for `CCCC[C@H](CN(O)C=O)C(=O)N1CC=C[C@H]1C(=O)Nc1ccc([N+](=O)[O-])cc1`, the MIC in test [1] is above 64 µg/mL; in test [2] it was 0.5 µg/mL (≈ 1.24 µM); in test [3] it was 0.5 µg/mL (≈ 1.24 µM); in test [4], 0.5 µg/mL (≈ 1.24 µM); in test [5] it was 32 µg/mL (≈ 79.1 µM); in test [6], 2 µg/mL (≈ 4.95 µM).
Turning to `CCCC[C@H](CN(O)C=O)C(=O)N1CC=C[C@H]1C(=O)Nc1ccc(OC)cc1`, the minimal inhibitory concentration (MIC) in test [1] was above 64 µg/mL; in test [2], 2 µg/mL (≈ 5.14 µM); in test [3], 1 µg/mL (≈ 2.57 µM); in test [4], 0.5 µg/mL (≈ 1.28 µM); in test [5], above 64 µg/mL; in test [6] it was 2 µg/mL (≈ 5.14 µM).
On to `CCCC[C@H](CN(O)C=O)C(=O)N1CC=C[C@H]1C(=O)Nc1nnc(C(F)(F)F)s1`, for which the minimum inhibitory concentration (MIC) in test [1] was above 64 µg/mL; in test [2] it was 16 µg/mL (≈ 36.7 µM); in test [3], 8 µg/mL (≈ 18.4 µM); in test [4], 32 µg/mL (≈ 73.5 µM); in test [5], above 64 µg/mL; in test [6], 16 µg/mL (≈ 36.7 µM).
Regarding `CCCC[C@H](CN(O)C=O)C(=O)N1CC=C[C@H]1C(=O)N[C@@H](C)c1ccccc1`, the MIC in test [1] is above 64 µg/mL; in test [2] it was 8 µg/mL (≈ 20.6 µM); in test [3] it was 8 µg/mL (≈ 20.6 µM); in test [4], 4 µg/mL (≈ 10.3 µM); in test [5], above 64 µg/mL; in test [6] it was 16 µg/mL (≈ 41.3 µM).
`CCCC[C@H](CN(O)C=O)C(=O)N1CC=C[C@H]1C(=O)N[C@H](C)c1ccccc1`: the MIC was above 64 µg/mL in test [1]; 4 µg/mL (≈ 10.3 µM) in test [2]; 2 µg/mL (≈ 5.16 µM) in test [3]; 4 µg/mL (≈ 10.3 µM) in test [4]; above 64 µg/mL in test [5]; 16 µg/mL (≈ 41.3 µM) in test [6].
Regarding `CCCC[C@H](CN(O)C=O)C(=O)N1CC=C[C@H]1C(=O)Nc1ccccc1`, the MIC in test [1] was above 64 µg/mL; in test [2], 2 µg/mL (≈ 5.56 µM); in test [3], 1 µg/mL (≈ 2.78 µM); in test [4], 4 µg/mL (≈ 11.1 µM); in test [5], 64 µg/mL (≈ 178 µM); in test [6] it was 8 µg/mL (≈ 22.3 µM).
Consider `CCCC[C@H](CN(O)C=O)C(=O)N1CCC[C@H]1C(=O)Nc1ccc(F)c[n+]1[O-]`, for which the minimal inhibitory concentration (MIC) in test [1] worked out at 64 µg/mL (≈ 161 µM); in test [2], 0.5 µg/mL (≈ 1.26 µM); in test [3], 0.5 µg/mL (≈ 1.26 µM); in test [4], 0.25 µg/mL (≈ 0.631 µM); in test [5] it was 64 µg/mL (≈ 161 µM); in test [6], 1 µg/mL (≈ 2.52 µM).
Take `O=C(O)c1cn(C2CC2)c2cc(N3CCNCC3)c(F)cc2c1=O` [CIPROFLOXACIN]: the minimum inhibitory concentration (MIC) in test [1] is below 0.0312 µg/mL; in test [2], 0.25 µg/mL (≈ 0.754 µM); in test [3], 1 µg/mL (≈ 3.02 µM); in test [4] it was 0.5 µg/mL (≈ 1.51 µM); in test [5], below 0.0312 µg/mL; in test [6], 0.5 µg/mL (≈ 1.51 µM).
On to `CC(=O)NC[C@H]1CN(c2ccc(N3CCOCC3)c(F)c2)C(=O)O1` [LINEZOLID], for which the MIC in test [1] was above 64 µg/mL; in test [2], 0.5 µg/mL (≈ 1.48 µM); in test [5], above 64 µg/mL.
As for `CC1(C)S[C@@H]2[C@H](NC(=O)Cc3ccccc3)C(=O)N2[C@H]1C(=O)O` [PENICILLIN G], the minimal inhibitory concentration (MIC) was above 64 µg/mL in test [1]; 2 µg/mL (≈ 5.98 µM) in test [2]; 64 µg/mL (≈ 191 µM) in test [3]; 0.0625 µg/mL (≈ 0.187 µM) in test [4]; above 64 µg/mL in test [5]; 1 µg/mL (≈ 2.99 µM) in test [6].
In the case of `CN[C@H](CC(C)C)C(=O)N[C@H]1C(=O)N[C@@H](CC(N)=O)C(=O)N[C@H]2C(=O)N[C@H]3C(=O)N[C@H](C(=O)N[C@H](C(=O)O)c4cc(O)cc(O)c4-c4cc3ccc4O)[C@H](O)c3ccc(c(Cl)c3)Oc3cc2cc(c3O[C@@H]2O[C@H](CO)[C@@H](O)[C@H](O)[C@H]2O[C@H]2C[C@](C)(N)[C@H](O)[C@H](C)O2)Oc2ccc(cc2Cl)[C@H]1O` [VANCOMYCIN], the MIC in test [1] and in test [5] was above 64 µg/mL in each case.
